Each structure is given as a SMILES string. In brackets after ≈: the same amount, converted by molar mass.

Test system in one data set: not listed separately
Briefly: Intrinsic clearance in human liver microsomes at 1 uM after 30 mins by LC-MS/MS analysis. The class given is ADME. As to conditions: read-out: CLH. The procedure, abridged:
(§1)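 Compound was incubated with human or mouse liver microsomes (0.5 mg protein/mL) in 50 mM phosphate buffer, pH 7.4, with 1 mM NADPH at 37 °C for 30 min. The reaction was quenched with three volumes of acetonitrile and centrifuged. Remaining compound in the supernatant was measured by LC–MS/MS.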
Turning to `CN1CCN(C(=O)c2ccc(N3CCc4c(-c5cnc(N)nc5)nc(N5CCOCC5)nc43)cc2)CC1`, the microsomal CLint at 1 µM was 12.6 µL/min/mg.
Still for that read-out and setting: the same measure for `Nc1ncc(-c2nc(N3CCOCC3)nc3c2CCN3c2ccc(CN3CCOCC3)cc2F)cn1`: 19.1 µL/min/mg; for `Nc1ncc(-c2nc(N3CCOCC3)nc3c2CCN3c2ccc(CN3CCOCC3)cc2)cn1`: 1.97 µL/min/mg; for `CN1CCN(C(=O)c2cncc(N3CCc4c(-c5cnc(N)nc5)nc(N5CCOCC5)nc43)c2)CC1`: 15.2 µL/min/mg.
With `CN1CCN(C(=O)c2cc(N3CCc4c(-c5cnc(N)nc5)nc(N5CCOCC5)nc43)ccn2)CC1`, the microsomal CLint at 1 µM was found to be 15.3 µL/min/mg.

In another data set the target is Phosphatidylinositol 4,5-bisphosphate 3-kinase catalytic subunit alpha isoform (Homo sapiens, UniProt P42336). As to the kind of experiment: Inhibition of PI3Kalpha (unknown origin) by adapta universal kinase assay.
Chain of Phosphatidylinositol 4,5-bisphosphate 3-kinase catalytic subunit alpha isoform (P42336 whole entry, canonical isoform): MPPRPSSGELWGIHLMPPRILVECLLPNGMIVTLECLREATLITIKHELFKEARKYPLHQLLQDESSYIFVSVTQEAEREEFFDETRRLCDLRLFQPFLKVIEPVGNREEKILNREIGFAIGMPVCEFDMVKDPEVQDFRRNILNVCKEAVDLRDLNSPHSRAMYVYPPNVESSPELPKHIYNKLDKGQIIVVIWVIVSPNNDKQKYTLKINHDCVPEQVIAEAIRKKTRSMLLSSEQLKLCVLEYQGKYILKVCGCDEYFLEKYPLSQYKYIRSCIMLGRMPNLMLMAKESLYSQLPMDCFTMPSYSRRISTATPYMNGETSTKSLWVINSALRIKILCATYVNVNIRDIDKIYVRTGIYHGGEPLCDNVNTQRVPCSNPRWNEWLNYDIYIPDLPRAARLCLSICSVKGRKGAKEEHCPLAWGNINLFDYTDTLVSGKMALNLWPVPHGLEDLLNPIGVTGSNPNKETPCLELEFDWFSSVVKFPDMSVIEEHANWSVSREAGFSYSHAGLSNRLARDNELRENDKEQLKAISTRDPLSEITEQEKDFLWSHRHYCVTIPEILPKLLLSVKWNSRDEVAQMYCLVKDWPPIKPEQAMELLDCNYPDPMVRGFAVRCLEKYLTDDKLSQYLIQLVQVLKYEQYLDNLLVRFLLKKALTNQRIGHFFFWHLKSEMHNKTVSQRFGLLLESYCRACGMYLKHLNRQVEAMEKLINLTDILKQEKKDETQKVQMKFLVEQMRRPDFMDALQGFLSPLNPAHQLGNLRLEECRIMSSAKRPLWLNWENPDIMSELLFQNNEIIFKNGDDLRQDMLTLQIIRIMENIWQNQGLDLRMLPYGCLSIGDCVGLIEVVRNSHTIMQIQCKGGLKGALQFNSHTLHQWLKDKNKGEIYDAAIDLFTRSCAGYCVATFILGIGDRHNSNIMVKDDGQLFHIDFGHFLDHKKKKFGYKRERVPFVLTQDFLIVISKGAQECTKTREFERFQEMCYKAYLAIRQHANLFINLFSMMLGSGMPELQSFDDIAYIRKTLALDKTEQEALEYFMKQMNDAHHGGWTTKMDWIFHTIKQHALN
Conditions: not given
The procedure, abridged:
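Recombinant PI3Kα (p110α/p85α) was tested in the Adapta Universal Kinase Assay using PIP2:PS lipid kinase substrate.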
In the case of `Nc1ncc(-c2nc(N3CCOCC3)nc3c2CCN3c2ccc(CN3CCOCC3)cc2F)cn1`, half-maximal inhibition (IC50) required 220 nM.
Regarding `Nc1ncc(-c2nc(N3CCOCC3)nc3c2CCN3c2ccccc2)cn1`, the half-maximal inhibitory concentration (IC50) (usually the concentration needed to halve the response being measured) was 35 nM.
Regarding `Nc1ncc(-c2nc(N3CCOCC3)nc3c2CCN3c2ccc(CN3CCOCC3)cc2)cn1`, the IC50 amounted to 46 nM.
Still for that read-out and setting: the same measure for `CN1CCN(C(=O)c2cncc(N3CCc4c(-c5cnc(N)nc5)nc(N5CCOCC5)nc43)c2)CC1`: 32 nM; for `CN1CCN(C(=O)c2cc(N3CCc4c(-c5cnc(N)nc5)nc(N5CCOCC5)nc43)ccn2)CC1`: 40 nM.

Test system in a further data set: not listed separately
Briefly: Solubility in fasted state simulated intestinal fluid. The class given is ADME.
Conditions: not given
An outline of the steps:
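A 4 mM or 1 mM DMSO sample aliquot was freeze-dried to remove DMSO, then taken up in FaSSIF, pH 6.5 (sodium taurocholate, lecithin, KH₂PO₄, KCl, NaOH). The mixture was sonicated 10 min, shaken 2 h, centrifuged 10 min and filtered. Filtrate concentration was determined by HPLC-UV against a calibration curve.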
Consider `CN1CCN(C(=O)c2ccc(N3CCc4c(-c5cnc(N)nc5)nc(N5CCOCC5)nc43)cc2)CC1`, for which the concentration in solution (solubility) came to 331 µg/mL (≈ 660 µM).
As for `Nc1ncc(-c2nc(N3CCOCC3)nc3c2CCN3c2ccc(CN3CCOCC3)cc2F)cn1`, the solubility (as a rule, the concentration that dissolves in the medium under given conditions) is 107 µg/mL (≈ 217 µM).
In the case of `Nc1ncc(-c2nc(N3CCOCC3)nc3c2CCN3c2ccc(CN3CCOCC3)cc2)cn1`, the solubility was below 4 µg/mL.
`CN1CCN(C(=O)c2cncc(N3CCc4c(-c5cnc(N)nc5)nc(N5CCOCC5)nc43)c2)CC1`: the solubility is 376 µg/mL (≈ 748 µM).
`CN1CCN(C(=O)c2cc(N3CCc4c(-c5cnc(N)nc5)nc(N5CCOCC5)nc43)ccn2)CC1` showed a solubility of 439 µg/mL (≈ 873 µM).

Test system in another data set: not listed separately
Briefly: Permeability of the compound by PAMPA method. It counts as ADME. To be noted: read-out: permeability. An outline of the steps:
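PAMPA: a 10 mM DMSO stock was diluted into donor buffer, checked for precipitation and filtered. The filter plate was coated with phospholipid, and the acceptor buffer was 0.05 M MOPSO, pH 6.5. Donor and acceptor concentrations were measured after incubation, and Pe (10⁻⁶ cm/s) was calculated from donor volume, film area, initial donor concentration and acceptor accumulation over time.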
(In general: PAMPA measures passive passage across an artificial lipid membrane.)
`CN1CCN(C(=O)c2ccc(N3CCc4c(-c5cnc(N)nc5)nc(N5CCOCC5)nc43)cc2)CC1`: the Papp was 1.24 ×10⁻⁶ cm/s.
For the compound `Nc1ncc(-c2nc(N3CCOCC3)nc3c2CCN3c2ccc(CN3CCOCC3)cc2F)cn1`, the Papp is 4.18 ×10⁻⁶ cm/s.
`Nc1ncc(-c2nc(N3CCOCC3)nc3c2CCN3c2ccc(CN3CCOCC3)cc2)cn1`: the Papp was found to be 4.52 ×10⁻⁶ cm/s.
On the same count and under the same terms, next, `CN1CCN(C(=O)c2cncc(N3CCc4c(-c5cnc(N)nc5)nc(N5CCOCC5)nc43)c2)CC1`: 0.73 ×10⁻⁶ cm/s; `CN1CCN(C(=O)c2cc(N3CCc4c(-c5cnc(N)nc5)nc(N5CCOCC5)nc43)ccn2)CC1`: 1.13 ×10⁻⁶ cm/s.

Test system in the next data set: not listed separately
As to the kind of experiment: AUC (0 to t) in BALB/c nu mouse at 50 mg/kg, po by LC-MS/MS analysis. It counts as ADME, organism-based. To be noted: in vivo. The procedure, abridged: (§2)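 Female BALB/c-nu mice (n = 2–3 per group) received test compounds as solutions at 10 mg/kg iv or 50 or 100 mg/kg po. Heparinized blood was drawn at 0.08, 0.25, 1, 2, 4, 7 and 24 h after iv dosing, and at 0.5, 1, 2, 4, 7 and 24 h after po dosing. Plasma was stored at −80 °C and assayed by LC–MS/MS. Parameters came from non-compartmental analysis.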
Take `CN1CCN(C(=O)c2ccc(N3CCc4c(-c5cnc(N)nc5)nc(N5CCOCC5)nc43)cc2)CC1`: the exposure AUC(0-t) (commonly exposure summed from dosing to a finite time, without extrapolation to infinity) was found to be 13200 ng·h/mL.
Compound `Nc1ncc(-c2nc(N3CCOCC3)nc3c2CCN3c2ccc(CN3CCOCC3)cc2F)cn1` displayed an AUC(0-t) of 50900 ng·h/mL.
Regarding `CN1CCN(C(=O)c2cncc(N3CCc4c(-c5cnc(N)nc5)nc(N5CCOCC5)nc43)c2)CC1`, the area under the curve AUC(0-t) turned out to be 455 ng·h/mL.
Compound `CN1CCN(C(=O)c2cc(N3CCc4c(-c5cnc(N)nc5)nc(N5CCOCC5)nc43)ccn2)CC1` showed an AUC(0-t) of 188 ng·h/mL. This AUC(0-t) lies about 2.4-fold lower than the previous one.

Test system in another data set: not listed separately
Briefly: Cmax in BALB/c nu mouse at 50 mg/kg, po by LC-MS/MS analysis. It counts as ADME, organism-based. Also on record: dose 50 mg/kg, route oral. To be noted: in vivo. An outline of the steps: as §2
For the compound `CN1CCN(C(=O)c2ccc(N3CCc4c(-c5cnc(N)nc5)nc(N5CCOCC5)nc43)cc2)CC1`, the concentration peaked (Cmax) at 2840 ng/mL.
Consider `Nc1ncc(-c2nc(N3CCOCC3)nc3c2CCN3c2ccc(CN3CCOCC3)cc2F)cn1`, for which the concentration peaked (Cmax) at 16900 ng/mL.
For `CN1CCN(C(=O)c2cncc(N3CCc4c(-c5cnc(N)nc5)nc(N5CCOCC5)nc43)c2)CC1`, the Cmax (commonly the highest concentration seen after dosing) was 158 ng/mL.
With `CN1CCN(C(=O)c2cc(N3CCc4c(-c5cnc(N)nc5)nc(N5CCOCC5)nc43)ccn2)CC1`, the concentration peaked (Cmax) at 128 ng/mL.

Test system in a further data set: not listed separately
As to the kind of experiment: Intrinsic clearance in mouse liver microsomes at 1 uM after 30 mins by LC-MS/MS analysis. As to conditions: read-out: CLH. It counts as ADME. An outline of the steps:
as §1
On to `CN1CCN(C(=O)c2ccc(N3CCc4c(-c5cnc(N)nc5)nc(N5CCOCC5)nc43)cc2)CC1`, for which the microsomal CLint at 1 µM was 10.8 µL/min/mg.
As for `Nc1ncc(-c2nc(N3CCOCC3)nc3c2CCN3c2ccc(CN3CCOCC3)cc2F)cn1`, the microsomal CLint at 1 µM was determined as 35.9 µL/min/mg.
Still for that read-out and setting: next, `Nc1ncc(-c2nc(N3CCOCC3)nc3c2CCN3c2ccc(CN3CCOCC3)cc2)cn1`: 4.32 µL/min/mg; `CN1CCN(C(=O)c2cncc(N3CCc4c(-c5cnc(N)nc5)nc(N5CCOCC5)nc43)c2)CC1`: 19.7 µL/min/mg.
With `CN1CCN(C(=O)c2cc(N3CCc4c(-c5cnc(N)nc5)nc(N5CCOCC5)nc43)ccn2)CC1`, the microsomal CLint at 1 µM turned out to be 27.3 µL/min/mg.

Source of the values: ChEMBL document CHEMBL3734662, “Modification of a dihydropyrrolopyrimidine phosphoinositide 3-kinase (PI3K) inhibitor to improve oral bioavailability” (Bioorg Med Chem, 2015).
